Assay results as given in PMC4294696 (Bioorganic & medicinal chemistry letters, 2014).
Entries after “also recorded” stand apart in the source; their conditions may differ.

Key:
[1] = molecular target: T1, 5-HT1AR (Homo sapiens, UniProt P08908); assay: 5-HT1AR competition binding with [3H]8-OH-DPAT
T1 sequence (P08908 1-422): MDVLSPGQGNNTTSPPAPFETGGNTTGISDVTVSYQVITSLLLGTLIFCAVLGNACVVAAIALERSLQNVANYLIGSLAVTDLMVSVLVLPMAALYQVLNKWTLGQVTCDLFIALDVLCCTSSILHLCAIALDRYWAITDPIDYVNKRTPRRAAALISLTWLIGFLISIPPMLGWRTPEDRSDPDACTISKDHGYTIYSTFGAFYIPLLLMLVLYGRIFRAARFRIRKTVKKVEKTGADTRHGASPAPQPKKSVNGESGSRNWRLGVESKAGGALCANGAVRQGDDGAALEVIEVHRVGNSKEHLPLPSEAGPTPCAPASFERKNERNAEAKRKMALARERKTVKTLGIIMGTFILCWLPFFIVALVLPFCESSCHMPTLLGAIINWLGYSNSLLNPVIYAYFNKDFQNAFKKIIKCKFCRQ

[2] = system: α-1AR; assay: α-1AR competition binding with [3H]-7-methoxyprazosin; settings: for selectivity for 5-HT1AR over α-1AR: ratio of Ki values
[3] = molecular target: T1, 5-HT1AR; assay: Agonist-stimulated [35S]GTPγS binding in CHO-h5-HT1A cell membranes; format: biochemical
How it was run: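 Membranes from CHO cells stably expressing human 5-HT1AR were used. [35S]GTPγS was added at 0.1 nM and incubation continued for 60 min at room temperature. The reaction was stopped by rapid filtration through GF/B filters, followed by three washes with ice-cold 20 mM HEPES, pH 7.4. Bound radioactivity was counted by liquid scintillation. The response was taken as binding above basal.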

SMILES | 5-HT1AR binding affinity (in words) [1] | selectivity for 5-HT1AR over α-1AR [2] | selectivity for 5-HT1AR over α-1AR (in words) [2] | agonist profile as measured by GTPγS binding (in words) [3]
COc1ccccc1N1CCN(CCCCn2ncc(=O)n(C)c2=O)CC1 [Compound 8] | nanomolar affinity |  |  | 
COc1ccc(N2CCN(CCCCn3ncc(=O)n(C)c3=O)CC2)cc1 [Compound 10] | sharp decrease in affinity |  |  | 
COc1ccc(N2CCN(CCCCn3ncc(=O)n(C)c3=O)CC2)c(OC)c1 [Compound 11] | sharp decrease in affinity |  |  | 
CCOc1ccccc1N1CCN(CCCCn2ncc(=O)n(C)c2=O)CC1 [Compound 12] | nanomolar affinity |  |  | 
Cn1c(=O)cnn(CCCCN2CCN(c3ccccc3OCCCF)CC2)c1=O [Compound 14] | nanomolar affinity |  |  | 
CSc1ccccc1N1CCN(CCCCn2ncc(=O)n(C)c2=O)CC1 [Compound 17] | nanomolar affinity |  |  | 
Cn1c(=O)cnn(CCCCN2CCN(c3ccc(I)cc3)CC2)c1=O [Compound 19] | sharp decrease in affinity |  |  | 
Cn1c(=O)cnn(CCCCN2CCN(c3ccccc3C#N)CC2)c1=O [Compound 20] | nanomolar affinity |  |  | 
Cn1c(=O)cnn(CCCCN2CCN(c3c(Br)cccc3C#N)CC2)c1=O [Compound 23] | sharp decrease in affinity |  |  | 
Cn1c(=O)cnn(CCCCN2CCN(c3ccccc3O)CC2)c1=O [Compound 24] | nanomolar affinity | > 10,000 times |  | 
Cn1c(=O)cnn(CCCCN2CCN(c3cccc(O)c3)CC2)c1=O [Compound 25] | nanomolar affinity; also recorded: high affinity |  | excellent selectivity | 
Cn1c(=O)cnn(CCCCN2CCN(c3ccccn3)CC2)c1=O [Compound 27, 4-Methyl-2-(4-(4-(pyridin-2-yl)piperazin-1-yl)butyl)-1,2,4-triazine-3,5(2H,4H)-dione] | high affinity |  | excellent selectivity | 
Cn1c(=O)cnn(CCCCN2CCN(c3ncccc3F)CC2)c1=O [Compound 29] | high affinity |  | excellent selectivity | 
Cn1c(=O)cnn(CCCCN2CCN(c3ccccc3S)CC2)c1=O [Compound 31] | nanomolar affinity | > 10000 times |  | 
Cn1c(=O)cnn(CCCCN2CCN(c3cccc(F)n3)CC2)c1=O [Compound 32] | high affinity; also recorded: nanomolar affinity |  | excellent selectivity; also recorded: higher selectivity to 5-HT1AR over α-1AR in comparison to CUMI-101 | robust agonist profile
Cn1c(=O)cnn(CCCCN2CCN(c3cccc(Br)n3)CC2)c1=O [Compound 33] | high affinity |  | excellent selectivity | 
COc1ccccc1N1CCN(CCCCCn2ncc(=O)n(C)c2=O)CC1 [Compound 38] | did not see considerable improvement |  |  | 
COc1ccc2cccc(N3CCN(CCCCCn4ncc(=O)n(C)c4=O)CC3)c2c1 [Compound 42] | did not see considerable improvement |  |  | 
